Reference: ChEMBL document CHEMBL3751694, “1-Piperazinylphthalazines as potential VEGFR-2 inhibitors and anticancer agents: Synthesis and in vitro biological evaluation” (Eur J Med Chem, 2016)

Tests used:
Assay type in all cases: functional
[1] = Growth inhibition of human UO31 cells at 10 uM after 48 hrs by SRB method; conditions: UO-31, 48 h, read-out: GI
Summary of the method: (§1)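 NCI 56-line screen, single-dose primary assay at 10^-5 M. Cells grown in RPMI 1640 with 5% FBS and 2 mM L-glutamine, plated at 5000–40,000 cells/well and held 24 h at 37 °C, 5% CO2 before drug addition. Compound was given from DMSO stock, exposure 48 h, then TCA fixation and SRB staining with absorbance at 515 nm. % growth is taken relative to time-zero and untreated controls.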

NCI-H522 = experiment: Growth inhibition of human NCI-H522 cells at 10 uM after 48 hrs by SRB method; conditions: NCI-H522, 48 h, read-out: GI
Summary of the method: (§2)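 NCI 56-line primary screen at a single 10^-5 M concentration. Cells grown in RPMI 1640 with 5% FBS and 2 mM L-glutamine, plated at 5000–40,000 cells/well, then preincubated for 24 h. Exposure was 48 h at 37 °C and 5% CO2. Adherent cells were fixed with cold TCA at 10% final, suspension cells at 16%. Staining used 0.4% SRB, read at 515 nm. Results are % growth inhibition relative to control.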

[2] = Growth inhibition of human […] cells at 10 uM after 48 hrs by SRB method; conditions: read-out: GI; summary of the method: as §2
K562 = experiment: Growth inhibition of human K562 cells at 10 uM after 48 hrs by SRB method; conditions: K562, 48 h, read-out: GI; summary of the method: as §2
T47D = experiment: Growth inhibition of human T47D cells at 10 uM after 48 hrs by SRB method; conditions: read-out: GI; summary of the method: as §1
[3] = Growth inhibition of human PC3 cells at 10 uM after 48 hrs by SRB method; conditions: PC-3, 48 h, read-out: GI; summary of the method: as §2
[4] = Growth inhibition of human TK10 cells at 10 uM after 48 hrs by SRB method; conditions: TK-10, 48 h, read-out: GI; summary of the method: as §1
[5] = Growth inhibition of human Caki1 cells at 10 uM after 48 hrs by SRB method; conditions: CAKI-1, 48 h, read-out: GI; summary of the method: as §2
A498 = experiment: Growth inhibition of human A498 cells at 10 uM after 48 hrs by SRB method; conditions: A498, 48 h, read-out: GI; summary of the method: as §2
SK-MEL-5 = experiment: Growth inhibition of human SK-MEL-5 cells at 10 uM after 48 hrs by SRB method; conditions: SK-MEL-5, 48 h, read-out: GI; summary of the method: as §2
[6] = Growth inhibition of human HCT116 cells at 10 uM after 48 hrs by SRB method; conditions: HCT-116, 48 h, read-out: GI; summary of the method: as §2
[7] = Growth inhibition of human COLO205 cells at 10 uM after 48 hrs by SRB method; conditions: COLO 205, 48 h, read-out: GI; summary of the method: as §2
NCI-H226 = experiment: Growth inhibition of human NCI-H226 cells at 10 uM after 48 hrs by SRB method; conditions: NCI-H226, 48 h, read-out: GI; summary of the method: as §2
A549 = experiment: Growth inhibition of human A549 cells at 10 uM after 48 hrs by SRB method; conditions: A549, 48 h, read-out: GI; summary of the method: as §2
SR = experiment: Growth inhibition of human SR cells at 10 uM after 48 hrs by SRB method; conditions: read-out: GI; summary of the method: as §2
[8] = Growth inhibition of human MOLT4 cells at 10 uM after 48 hrs by SRB method; conditions: MOLT-4, 48 h, read-out: GI; summary of the method: as §2
[9] = Growth inhibition of human HL-60(TB) cells at 10 uM after 48 hrs by SRB method; conditions: HL-60, 48 h, read-out: GI
Summary of the method: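 NCI single-dose primary screen at 10^-5 M, 48 h exposure. Cells grown in RPMI 1640 with 5% FBS and 2 mM L-glutamine. Suspension cells fixed in situ with TCA (final 16%), stained with SRB, absorbance read at 515 nm. Percent growth inhibition calculated against time-zero and untreated control plates.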

CCRF-CEM = experiment: Growth inhibition of human CCRF-CEM cells at 10 uM after 48 hrs by SRB method; conditions: read-out: GI; summary of the method: as §2
MDA-MB-468 = experiment: Growth inhibition of human MDA-MB-468 cells at 10 uM after 48 hrs by SRB method; conditions: MDA-MB-468, 48 h, read-out: GI; summary of the method: as §2
MDA-MB-231 = experiment: Growth inhibition of human MDA-MB-231 cells at 10 uM after 48 hrs by SRB method; conditions: MDA-MB-231, 48 h, read-out: GI; summary of the method: as §2
[10] = Growth inhibition of human IGROV1 cells at 10 uM after 48 hrs by SRB method; conditions: IGROV-1, 48 h, read-out: GI; summary of the method: as §2
[11] = Growth inhibition of human UACC257 cells at 10 uM after 48 hrs by SRB method; conditions: UACC-257, 48 h, read-out: GI; summary of the method: as §1
[12] = Growth inhibition of human HOP92 cells at 10 uM after 48 hrs by SRB method; conditions: HOP-92, 48 h, read-out: GI; summary of the method: as §2
MCF7 = experiment: Growth inhibition of human MCF7 cells at 10 uM after 48 hrs by SRB method; conditions: MCF7, 48 h, read-out: GI; summary of the method: as §2
[13] = Growth inhibition of human UACC62 cells at 10 uM after 48 hrs by SRB method; conditions: UACC-62, 48 h, read-out: GI; summary of the method: as §1
NCI/ADR-RES = experiment: Growth inhibition of human NCI/ADR-RES cells at 10 uM after 48 hrs by SRB method; conditions: read-out: GI; summary of the method: as §2
[14] = Growth inhibition of human OVCAR3 cells at 10 uM after 48 hrs by SRB method; conditions: OVCAR-3, 48 h, read-out: GI; summary of the method: as §2

SMILES | inhibition of growth at 10 µM [1] [%] | inhibition of growth at 10 µM (NCI-H522) [%] | inhibition of growth at 10 µM [2] [%] | inhibition of growth at 10 µM (K562) [%] | inhibition of growth at 10 µM (T47D) [%] | inhibition of growth at 10 µM [3] [%] | inhibition of growth at 10 µM [5] [%] | inhibition of growth at 10 µM (A498) [%] | inhibition of growth at 10 µM (SK-MEL-5) [%] | inhibition of growth at 10 µM [7] [%] | inhibition of growth at 10 µM (SR) [%] | inhibition of growth at 10 µM [8] [%] | inhibition of growth at 10 µM [9] [%] | inhibition of growth at 10 µM (CCRF-CEM) [%] | inhibition of growth at 10 µM (MDA-MB-468) [%] | inhibition of growth at 10 µM [11] [%] | inhibition of growth at 10 µM [12] [%] | inhibition of growth at 10 µM [13] [%] | also measured
COc1ccc(C(=O)CN2CCN(c3nnc(-c4ccccc4)c4ccccc34)CC2)cc1 | 35 | 35 | 32 | 30 | 36 | – | – | – | – | – | – | – | – | – | – | – | – | – | –
COc1ccc(-c2csc(NC(=O)CN3CCN(c4nnc(-c5ccccc5)c5ccccc45)CC3)n2)cc1 | 48 | 34 | 50 | 48 | 82 | 47 | 33 | 43 | 46 | 40 | 44 | 62 | 40 | 34 | 58 | – | – | – | inhibition of growth at 10 µM [4]: 32%; inhibition of growth at 10 µM [6]: 32%; inhibition of growth at 10 µM (NCI-H226): 36%; inhibition of growth at 10 µM (A549): 34%; inhibition of growth at 10 µM (MDA-MB-231): 42%
O=C(CN1CCN(c2nnc(-c3ccccc3)c3ccccc23)CC1)Nc1ccccc1Cl | 37 | 42 | 48 | 33 | 58 | 45 | – | – | – | – | 36 | 31 | 40 | – | 43 | 30 | 31 | – | inhibition of growth at 10 µM [10]: 46%
N#Cc1ccc(NC(=O)CN2CCN(c3nnc(-c4ccccc4)c4ccccc34)CC2)cc1 | 49 | 37 | 39 | 34 | 64 | – | 34 | 44 | 47 | 32 | 36 | 43 | 30 | – | 50 | 30 | 40 | 32 | inhibition of growth at 10 µM (MCF7): 30%
COc1ccc(NC(=O)CN2CCN(c3nnc(-c4ccccc4)c4ccccc34)CC2)cc1 | – | 30 | – | – | 55 | – | – | – | – | – | – | – | – | – | 37 | – | – | – | –
O=C(CN1CCN(c2nnc(-c3ccccc3)c3ccccc23)CC1)Nc1nccs1 | 40 | 41 | 51 | 36 | 64 | 38 | – | – | 36 | – | 31 | 39 | 38 | 30 | 59 | – | 35 | 37 | inhibition of growth at 10 µM (NCI/ADR-RES): 32%; inhibition of growth at 10 µM [14]: 38%
